Experimental data from ChEMBL document CHEMBL3351236, “Prodrug oncrasin-266 improves the stability, pharmacokinetics, and safety of NSC-743380” (Bioorg Med Chem, 2014).
Active and inactive are the calls of the source. The rule behind the calls is not given here.

Experiments:
[1] = tested on: Lung; assay: Drug level in lung of Balb/c mouse xenografted with human Calu3 cells assessed as aldehyde metabolite level at 60 mg/kg, iv using compound formulated in Solutol HS15 and ethyl alcohol measured after 24 hrs by HPLC/MS method; type: ADME, organism-based, Calu-3; parameters: dose 60 mg/kg, route intravenous; details: in vivo
Summary of the method: (§1)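 Nude mice bearing subcutaneous Calu3 xenografts, 1 mouse per treatment group. Organs and tumor were taken 24 h later and kept at −80°C, then homogenized in methanol (50 mg/ml) on ice. Homogenate was extracted with acetonitrile containing 0.2% formic acid plus an internal standard, centrifuged, and the supernatant analyzed by HPLC/MS.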

[2] = tested on: Tumour; assay: Drug level in tumor of Balb/c mouse xenografted with human Calu3 cells assessed as aldehyde metabolite level at 60 mg/kg, iv using compound formulated in Solutol HS15 and ethyl alcohol measured after 24 hrs by HPLC/MS method; type: ADME, organism-based, Neoplasm, Calu-3; parameters: dose 60 mg/kg, route intravenous; details: in vivo; summary of the method: as §1
[3] = tested on: Kidney; assay: Drug level in kidney of Balb/c mouse xenografted with human Calu3 cells assessed as aldehyde metabolite level at 60 mg/kg, iv using compound formulated in Solutol HS15 and ethyl alcohol measured after 24 hrs by HPLC/MS method; type: ADME, organism-based, Calu-3; parameters: dose 60 mg/kg, route intravenous; details: in vivo; summary of the method: as §1
[4] = tested on: Spleen; assay: Drug level in spleen of Balb/c mouse xenografted with human Calu3 cells assessed as aldehyde metabolite level at 60 mg/kg, iv using compound formulated in Solutol HS15 and ethyl alcohol measured after 24 hrs by HPLC/MS method; type: ADME, organism-based, Calu-3; parameters: dose 60 mg/kg, route intravenous; details: in vivo; summary of the method: as §1
[5] = Drug level in intestine of Balb/c mouse xenografted with human Calu3 cells at 60 mg/kg, iv using compound formulated in Solutol HS15 and ethyl alcohol measured after 24 hrs by HPLC/MS method; type: ADME, organism-based, Calu-3; parameters: dose 60 mg/kg, route intravenous; details: read-out: Drug uptake; summary of the method: as §1
[6] = tested on: Intestine; assay: Drug level in intestine of Balb/c mouse xenografted with human Calu3 cells assessed as aldehyde metabolite level at 60 mg/kg, iv using compound formulated in Solutol HS15 and ethyl alcohol measured after 24 hrs by HPLC/MS method; type: ADME, organism-based, Calu-3; parameters: dose 60 mg/kg, route intravenous; details: in vivo; summary of the method: as §1
[7] = tested on: Mus musculus; assay: Toxicity in Balb/c mouse assessed as mortality level at 300 mg/kg, ip using compound formulated in Solutol HS15 and ethyl alcohol measured after 3 days; type: organism-based; parameters: dose 300 mg/kg, route intraperitoneal; details: in vivo, 72 h
Summary of the method: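 Acute toxicity: 3 Balb/c mice (7–8 weeks) per group, given i.p. 300 mg/kg on day 1 and again on day 2. Deaths were recorded by day; survivors were followed for 2 weeks.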

[8] = tested on: Mus musculus; assay: Toxicity in Balb/c mouse assessed as mortality at 150 mg/kg, ip dosed daily for 3 days using compound formulated in Solutol HS15 and ethyl alcohol measured on day 5; type: organism-based; parameters: dose 150 mg/kg, route intraperitoneal; details: in vivo, 72 h
[9] = tested on: Mus musculus; assay: Toxicity in Balb/c mouse assessed as serum AST level at 150 mg/kg, ip dosed daily for 3 days using compound formulated in Solutol HS15 and ethyl alcohol measured on day 6; type: organism-based; parameters: dose 150 mg/kg, route intraperitoneal; details: in vivo, 72 h
[10] = tested on: Mus musculus; assay: Toxicity in Balb/c mouse assessed as serum ALT level at 150 mg/kg, ip dosed daily for 3 days using compound formulated in Solutol HS15 and ethyl alcohol measured on day 6; type: organism-based; parameters: dose 150 mg/kg, route intraperitoneal; details: in vivo, 72 h
[11] = tested on: Mus musculus; assay: Toxicity in Balb/c mouse assessed as serum ALP level at 150 mg/kg, ip dosed daily for 3 days using compound formulated in Solutol HS15 and ethyl alcohol measured on day 6; type: organism-based; parameters: dose 150 mg/kg, route intraperitoneal; details: in vivo, 72 h
[12] = tested on: Mus musculus; assay: Toxicity in Balb/c mouse assessed as serum ALT level at 25 mg/kg, ip dosed daily for 8 days using compound formulated in Solutol HS15 and ethyl alcohol measured on day 6; type: organism-based; parameters: dose 25 mg/kg, route intraperitoneal; details: in vivo, 192 h
[13] = tested on: Mus musculus; assay: Toxicity in Balb/c mouse assessed as serum ALP level at 25 mg/kg, ip dosed daily for 8 days using compound formulated in Solutol HS15 and ethyl alcohol measured on day 6; type: organism-based; parameters: dose 25 mg/kg, route intraperitoneal; details: in vivo, 192 h
[14] = tested on: Mus musculus; assay: Toxicity in Balb/c mouse assessed as changes in blood cell parameters at 150 mg/kg, ip dosed daily for 3 days using compound formulated in Solutol HS15 and ethyl alcohol measured after 48 hrs; type: organism-based; parameters: dose 150 mg/kg, route intraperitoneal; details: in vivo
[15] = tested on: NCI-H157; assay: Anticancer activity against human NCI-H157 cells at 0.03 to 30 uM by sulforhodamine B assay; type: functional, cell-based
Summary of the method: (§2)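 Sulforhodamine B viability assay on lung cancer cells exposed to a range of compound concentrations for 3 days. Untreated reference: DMSO-treated cells set as 100. Values are mean ± SD of quadruplicate wells.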

[16] = tested on: NCI-H460; assay: Anticancer activity against human H460 cells at 0.03 to 30 uM by sulforhodamine B assay; type: functional, cell-based; summary of the method: as §2
[17] = tested on: Calu-3; assay: Anticancer activity against human Calu3 cells at 0.03 to 30 uM by sulforhodamine B assay; type: functional, cell-based; summary of the method: as §2
[18] = tested on: NCI-H1299; assay: Anticancer activity against human H1299 cells at 0.03 to 30 uM by sulforhodamine B assay; type: functional, cell-based; summary of the method: as §2
[19] = Stability in powder form at 4 degC to 37 degC after 1 to 14 days by HPLC method; type: physicochemical
Summary of the method: (§3)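 Powders were kept at 4°C, room temperature (21°C) or 37°C and sampled for up to 90 days. Each aliquot was dissolved in DMSO, diluted with 9 volumes acetonitrile, and analyzed by HPLC for purity.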

[20] = Stability in powder form in non-evacuated chambers at 37 degC after 1 to 14 days by HPLC method; type: physicochemical; summary of the method: as §3
[21] = Stability in powder form in non-evacuated chambers at 37 degC after 14 days by HPLC method; type: physicochemical; details: read-out: Stability; summary of the method: as §3
[22] = Stability in stock solution with Solutol HS15 and ethyl alcohol solvent at room temperature by HPLC method; type: physicochemical
Summary of the method: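 Stock solutions were made by dissolving compound in 75% (w/v) Solutol HS15 in ethanol (about 20% v/v ethanol). Final concentrations were 8 mg/ml for prodrug and 5 mg/ml for parent. Stocks were stored at 4°C or room temperature; aliquots were frozen at −20°C before HPLC.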

[23] = Stability in injectable solution with Solutol HS15 and ethyl alcohol and 0.9% NaCl assessed as drug hydrolysis within 7 hrs at room temperature by HPLC method; type: physicochemical; details: 7 h
[24] = Stability in injectable solution with Solutol HS15 and ethyl alcohol and 0.9% NaCl assessed as drug hydrolysis within 7 hrs at 37 degC by HPLC method; type: physicochemical; details: read-out: Drug degradation
[25] = Half life in Balb/c mouse at 25 mg/kg, iv using compound formulated in Solutol HS15 and ethyl alcohol by HPLC/MS method; type: ADME, organism-based; parameters: dose 25 mg/kg, route intravenous; details: in vivo
Summary of the method: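 Balb/c mice received 25 mg/kg by tail vein in Solutol HS15/ethanol vehicle. Blood was drawn from the tail vein at 0, 1, 2, 3.5, 7 and 24 h, 3 mice per time point, into lithium-heparin tubes. Plasma (50 µl) was precipitated with 150 µl acetonitrile containing 0.2% formic acid and internal standard, iced 15 min, centrifuged, and the supernatant analyzed by HPLC/MS for parent and released drug.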

[26] = tested on: Liver; assay: Drug level in liver of Balb/c mouse xenografted with human Calu3 cells assessed as aldehyde metabolite level at 60 mg/kg, iv using compound formulated in Solutol HS15 and ethyl alcohol measured after 24 hrs by HPLC/MS method; type: ADME, organism-based, Calu-3; parameters: dose 60 mg/kg, route intravenous; details: in vivo; summary of the method: as §1
[27] = Drug level in tumor of Balb/c mouse xenografted with human Calu3 cells at 60 mg/kg, iv using compound formulated in Solutol HS15 and ethyl alcohol measured after 24 hrs by HPLC/MS method; type: ADME, organism-based, Neoplasm, Calu-3; parameters: dose 60 mg/kg, route intravenous; details: read-out: Drug uptake; summary of the method: as §1
[28] = Drug level in lung of Balb/c mouse xenografted with human Calu3 cells at 60 mg/kg, iv using compound formulated in Solutol HS15 and ethyl alcohol measured after 24 hrs by HPLC/MS method; type: ADME, organism-based, Calu-3; parameters: dose 60 mg/kg, route intravenous; details: read-out: Drug uptake; summary of the method: as §1
[29] = tested on: Mus musculus; assay: Toxicity in Balb/c mouse assessed as serum AST level at 25 mg/kg, ip dosed daily for 8 days using compound formulated in Solutol HS15 and ethyl alcohol; details: in vivo, 192 h
[30] = tested on: Mus musculus; assay: Toxicity in Balb/c mouse assessed as histopathological changes in liver at 150 mg/kg, ip dosed once using compound formulated in Solutol HS15 and ethyl alcohol measured after 48 hrs; details: in vivo

OCc1cn(Cc2cccc(Cl)c2)c2ccccc12
Drug uptake [1]: 34.3 µg/g
Drug uptake [2]: 1.7 µg/g
Drug uptake [3]: 31 µg/g
Drug uptake [4]: 19.9 µg/g
concentration at 24 h [5]: 14300 ng/g
Drug uptake [6]: 30.1 µg/g
Activity [7]: Toxic
Activity [8]: Toxic
Activity [9]: 4045 U/L
Activity [10]: 1936 U/L
Activity [11]: 3 U/L
Activity [12]: 80.3 U/L
Activity [13]: 44 U/L
Activity [14]: Non-toxic
Activity [15]: Active
Activity [16]: Active
Activity [17]: Active
Activity [18]: inactive
Stability [19]: Stable
Stability [20]: Unstable
remaining at 336 h [21]: < 5%
Stability [22]: 1 weeks
Stability [23]: Stable
degraded at 7 h [24]: > 20%
half-life [25]: 30 min
Drug uptake [26]: 25 µg/g
concentration at 24 h [27]: 4200 ng/g
concentration at 24 h [28]: 4200 ng/g
Activity [29]: 206.7 U/L
Activity [30]: Toxic
